Legend:
[1] = system: Saccharomyces cerevisiae; experiment: Inhibition of recombinant His-tagged yeast GYS2P expressed in Escherichia coli BL21(DE3) cells assessed as enzyme activity at 20 uM using UDPG as substrate in presence of G-6-P by 14C-glucose incorporation assay relative to control; set-up: scale not given: the % may be the effect or the level left
[2] = target: T1, Glycogen [starch] synthase, muscle (Homo sapiens) (UniProt P13807); experiment: Inhibition of C-terminal 6His-tagged wild type human GYS1 assessed as enzyme activity at 20 uM using UDPG as substrate in presence of 1 mM G-6-P by 14C-glucose incorporation assay relative to control; set-up: scale not given: the % may be the effect or the level left
T1 sequence (whole entry): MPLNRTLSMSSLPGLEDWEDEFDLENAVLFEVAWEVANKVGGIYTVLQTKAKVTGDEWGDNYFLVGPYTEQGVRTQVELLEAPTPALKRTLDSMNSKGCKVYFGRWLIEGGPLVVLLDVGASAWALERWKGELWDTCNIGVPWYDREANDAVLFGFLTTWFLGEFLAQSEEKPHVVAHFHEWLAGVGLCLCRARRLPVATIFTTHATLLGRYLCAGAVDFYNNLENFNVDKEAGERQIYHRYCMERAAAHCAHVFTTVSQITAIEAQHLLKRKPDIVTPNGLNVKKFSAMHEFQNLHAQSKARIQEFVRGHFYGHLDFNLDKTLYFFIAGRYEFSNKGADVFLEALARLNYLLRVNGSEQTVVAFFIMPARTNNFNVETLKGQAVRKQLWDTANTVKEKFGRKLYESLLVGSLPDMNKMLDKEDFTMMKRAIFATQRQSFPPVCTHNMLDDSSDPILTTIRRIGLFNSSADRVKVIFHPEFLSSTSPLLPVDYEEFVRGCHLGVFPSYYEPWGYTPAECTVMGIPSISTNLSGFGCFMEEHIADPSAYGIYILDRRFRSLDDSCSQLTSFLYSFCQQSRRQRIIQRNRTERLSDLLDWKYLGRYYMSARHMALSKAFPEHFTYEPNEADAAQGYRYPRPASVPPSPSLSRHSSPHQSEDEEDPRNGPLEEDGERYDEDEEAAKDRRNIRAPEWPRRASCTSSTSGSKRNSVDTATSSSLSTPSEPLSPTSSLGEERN

[3] = organism: Homo sapiens; experiment: Inhibition of C-terminal 6His-tagged human GYS1 delta634S8,11N mutant assessed as enzyme activity at 20 uM using UDPG as substrate in presence of 0.4 mM G-6-P by 14C-glucose incorporation assay relative to control; set-up: scale not given: the % may be the effect or the level left
[4] = system: Saccharomyces cerevisiae; experiment: Inhibition of recombinant His-tagged yeast GYS2P expressed in Escherichia coli BL21(DE3) cells assessed as enzyme activity at 300 uM using UDPG as substrate in presence of G-6-P by 14C-glucose incorporation assay relative to control; set-up: scale not given: the % may be the effect or the level left
[5] = organism: Homo sapiens; experiment: Inhibition of C-terminal 6His-tagged human GYS1 delta634S8,11N mutant assessed as enzyme activity at 300 uM using UDPG as substrate in presence of 0.4 mM G-6-P by 14C-glucose incorporation assay relative to control; set-up: scale not given: the % may be the effect or the level left
[6] = target: T1, Glycogen [starch] synthase, muscle (Homo sapiens); experiment: Inhibition of C-terminal 6His-tagged wild type human GYS1 assessed as enzyme activity at 300 uM using UDPG as substrate in presence of 1 mM G-6-P by 14C-glucose incorporation assay relative to control; set-up: scale not given: the % may be the effect or the level left
[7] = target: T2, Glycogen [starch] synthase, muscle (Homo sapiens, UniProt P13807); experiment: Inhibition of C-terminal 6His-tagged wild type human GYS1 using UDPG as substrate in presence of 1 mM G-6-P by 14C-glucose incorporation assay
T2 sequence (P13807 whole entry): T1 sequence (whole entry)
Summary of the method: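 Full-length wild-type hGYS1 with C-terminal 6×His tag in place of the intein-chitin binding domain, Ni-NTA purified. Glucose transfer from UDP-[14C]glucose into glycogen with 0.2 mM UDPG and 1 mM G6P. Controls contained 2% (v/v) DMSO. IC50 was fitted by four-parameter logistic. Values are mean ± SEM of at least three independent experiments in duplicate.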

Activity [2] [%] | Activity [3] [%] | Activity [5] [%] | Activity [6] [%] | IC50 [7] [µM] | Structure (SMILES) | Activity [1] [%] | Activity [4] [%]
84.7 | 25.2 |  |  |  | Oc1ccc(-c2n[nH]cc2-c2ccccc2)c(O)c1O | > 95 | 
 |  | 56.6 | 93.4 |  | Oc1ccc(-c2c(-c3ccccc3)ncn2CCc2c[nH]cn2)cc1 |  | 66.6
12.2 | 5.28 |  |  | 13.7 | Oc1ccc(-c2n[nH]c(C(F)(F)F)c2-c2ccc(Cl)c(Cl)c2)c(O)c1O | 47.4 | 
94 | 89 |  |  |  | Cc1[nH]nc(-c2ccc(O)c(O)c2O)c1-c1ccc(F)cc1 | > 95 | 
89.2 | 92.7 |  |  |  | O=[N+]([O-])c1ccc(-c2c(-c3ccc(O)cc3O)n[nH]c2C(F)(F)F)cc1 | 82.3 | 
 |  | 72.1 | 87.5 |  | O=C(O)CCc1ccc(-c2ccccc2)n1-c1ccc(F)cc1 |  | 84.7
42 | 8.14 |  |  | 10.1 | N#Cc1ccc(-c2c(-c3ccc(O)c(O)c3O)n[nH]c2C(F)(F)F)cc1 | 51.2 | 
80.1 | > 95 |  |  |  | COC(=O)c1ccc(-c2c(-c3ccc(O)c(O)c3O)n[nH]c2C)cc1 | 90.6 | 
91.8 | > 95 | 6.47 | 4.34 | 52.9 | Cc1[nH]nc(-c2ccc(O)c(O)c2O)c1-c1ccc(Cl)cc1 | > 95 | 3.52
81.4 | 40.3 |  |  |  | Oc1ccc(-c2n[nH]c(C(F)(F)F)c2-c2ccc(OC(F)(F)F)cc2)c(O)c1O | 91.6 | 
 |  | 94.4 | > 95 |  | c1ccc(-c2ncn(CCc3c[nH]cn3)c2-c2ccncc2)cc1 |  | 72.7
78.4 | 74.2 |  |  | 72.4 | Oc1ccc(-c2c(-c3cc(F)c(O)cc3O)n[nH]c2C(F)(F)F)cc1 | 65.2 | 
22.6 | 23 |  |  | 9.82 | Oc1ccc(-c2c[nH]nc2-c2ccc(O)c(O)c2O)cc1 | 6.21 | 
52.5 |  |  |  | 19.5 | Oc1ccc(-c2n[nH]cc2-c2ccc(Cl)c(Cl)c2)c(O)c1O |  | 
> 95 | 87.9 |  |  |  | Oc1ccc(-c2n[nH]c(C(F)(F)F)c2-c2ccc(Cl)cc2)c(O)c1 | > 95 | 
66.8 | 85 |  |  | 34 | O=[N+]([O-])c1ccc(-c2c[nH]nc2-c2ccc(O)c(O)c2O)cc1 | 78.4 | 
 |  | > 95 | > 95 |  | Oc1ccc(-c2c(-c3ccccc3)ncn2CCCn2ccnc2)cc1 |  | 94.8
47.2 | 5.68 |  |  | 16.4 | Oc1ccc(-c2n[nH]c(C(F)(F)F)c2-c2ccccc2)c(O)c1O | 51.8 | 
 |  | 50.6 | 84 |  | COc1ccc(-c2ccc(CCC(=O)O)n2-c2ccc(O)cc2)cc1 |  | 34.5
 |  | 40.6 | 78.7 |  | NC(=O)c1ccc(-n2c(CCC(=O)O)ccc2-c2ccccc2)cc1 |  | 49.3
 |  | 84.3 | > 95 |  | Cc1ccc(-c2ccccc2)n1-c1ccc(O)cc1 |  | 79.7
 |  | > 95 | > 95 |  | Oc1ccc(-n2c(-c3ccccc3)ccc2-c2ccccc2)cc1 |  | 86
84.7 | 81.7 |  |  |  | Cc1[nH]nc(-c2ccc(O)c(O)c2O)c1-c1ccc(Cl)c(Cl)c1 | > 95 | 
 |  | 93.3 | > 95 |  | CN1CCCC1CCn1cnc(-c2ccccc2)c1-c1ccncc1 (stereo unspecified) |  | > 95
